{
  "source": "ChEMBL document CHEMBL1125819",
  "about": "“Novel benzamides as selective and potent gastrokinetic agents. 2. Synthesis and structure-activity relationships of 4-amino-5-chloro-2-ethoxy-N-[[4-(4-fluorobenzyl)-2- morpholinyl]methyl] benzamide citrate (AS-4370) and related compounds” (J Med Chem, 1991)",
  "key": {"Canis familiaris [1]": {"species": "Canis familiaris", "test": "Effective dose required to inhibit 50% of apomorphine effect", "assay_type": "functional", "settings": "Canis lupus familiaris", "outline": "(§1)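 Dogs received oral test article, then were challenged with apomorphine, and vomiting frequency was counted; saline controls were run. ED50 with 95% confidence limits was derived by probit analysis. Significance versus control was tested by Student's t test.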"}, "[2]": {"biological_target": "T1, Adrenergic receptor alpha-1 (Rattus norvegicus, UniProt P15823+P23944+P43140)", "T1 sequence (P15823 whole entry)": "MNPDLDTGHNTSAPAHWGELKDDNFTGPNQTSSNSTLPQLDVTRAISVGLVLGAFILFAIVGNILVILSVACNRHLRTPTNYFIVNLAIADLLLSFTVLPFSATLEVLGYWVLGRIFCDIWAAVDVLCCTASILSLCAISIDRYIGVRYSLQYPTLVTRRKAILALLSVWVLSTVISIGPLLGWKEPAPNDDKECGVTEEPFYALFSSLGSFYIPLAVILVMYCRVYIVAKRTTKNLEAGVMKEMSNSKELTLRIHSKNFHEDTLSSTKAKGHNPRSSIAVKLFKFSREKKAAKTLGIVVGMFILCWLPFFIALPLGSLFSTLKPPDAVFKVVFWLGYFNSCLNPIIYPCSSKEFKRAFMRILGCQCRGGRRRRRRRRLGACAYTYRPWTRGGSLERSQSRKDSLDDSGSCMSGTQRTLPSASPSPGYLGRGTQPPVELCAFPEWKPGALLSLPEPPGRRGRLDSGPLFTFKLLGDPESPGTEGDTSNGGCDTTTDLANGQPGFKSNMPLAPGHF", "T1 sequence (P23944 whole entry)": "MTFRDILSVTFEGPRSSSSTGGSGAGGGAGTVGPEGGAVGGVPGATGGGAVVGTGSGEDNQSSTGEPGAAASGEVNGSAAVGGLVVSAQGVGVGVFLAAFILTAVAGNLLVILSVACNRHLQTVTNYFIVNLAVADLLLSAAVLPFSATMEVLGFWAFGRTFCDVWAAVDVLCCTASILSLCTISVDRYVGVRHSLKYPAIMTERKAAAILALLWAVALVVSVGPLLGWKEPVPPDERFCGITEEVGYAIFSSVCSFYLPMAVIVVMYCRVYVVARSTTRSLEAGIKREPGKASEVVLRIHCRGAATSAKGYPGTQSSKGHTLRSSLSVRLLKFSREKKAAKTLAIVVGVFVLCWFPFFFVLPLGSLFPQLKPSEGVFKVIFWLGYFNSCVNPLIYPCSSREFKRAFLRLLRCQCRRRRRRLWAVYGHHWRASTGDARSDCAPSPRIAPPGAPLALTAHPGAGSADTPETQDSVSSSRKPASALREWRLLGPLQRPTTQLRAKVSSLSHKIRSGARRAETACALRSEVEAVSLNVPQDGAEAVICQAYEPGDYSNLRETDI", "T1 sequence (P43140 whole entry)": "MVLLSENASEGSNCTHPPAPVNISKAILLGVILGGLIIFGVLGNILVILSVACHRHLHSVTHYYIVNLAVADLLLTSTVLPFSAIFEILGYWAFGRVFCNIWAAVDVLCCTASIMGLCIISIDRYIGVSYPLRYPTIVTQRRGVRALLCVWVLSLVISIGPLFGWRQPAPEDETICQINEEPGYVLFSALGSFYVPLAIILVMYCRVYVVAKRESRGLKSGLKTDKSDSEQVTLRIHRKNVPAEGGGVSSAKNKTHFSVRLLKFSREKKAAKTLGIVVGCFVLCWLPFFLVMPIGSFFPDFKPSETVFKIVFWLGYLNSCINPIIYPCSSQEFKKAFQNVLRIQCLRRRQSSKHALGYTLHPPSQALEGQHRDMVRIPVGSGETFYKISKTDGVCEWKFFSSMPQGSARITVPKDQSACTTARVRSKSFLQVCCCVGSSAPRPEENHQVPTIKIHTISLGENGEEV", "test": "Inhibitory activity against Alpha-1 adrenergic receptor by 3H ligand binding experiments.", "assay_type": "protein assay", "outline": "(§2)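 Competition binding on rat brain synaptic membranes at 10 mg wet tissue per assay, with compounds at 0.01–1000 μM. Radioligand and tissue: S1, [3H]serotonin, frontal cortex; S2, [3H]spiperone, frontal cortex; α1, [3H]WB-4101, whole brain; α2, [3H]clonidine, whole brain. Assays ended by rapid filtration and scintillation counting. IC50 was derived by probit analysis.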"}, "Rattus norvegicus": {"system": "Rattus norvegicus", "test": "Gastric emptying of phenol red semisolid meal in rats at dose of 2.0 mg/kg, administered perorally.", "assay_type": "functional", "settings": "route oral"}, "Canis familiaris [3]": {"system": "Canis familiaris", "test": "Compound was tested for anti-apomorphine effect in 2 dogs and the vomiting frequency expressed at a dose of 1.0 mg/kg perorally.", "assay_type": "functional, Canis lupus familiaris", "settings": "route oral", "outline": "as §1"}, "[4]": {"biological_target": "Serotonin 1 (5-HT1) receptor (Rattus norvegicus, UniProt P28564+P30940+P19327+P28565)", "test": "Inhibitory activity against 5-hydroxytryptamine 1 receptor by 3H ligand binding experiments.", "assay_type": "protein assay", "outline": "as §2"}, "[5]": {"biological_target": "T2, Adrenergic receptor alpha-2 (Rattus norvegicus, UniProt P22086+P19328+P22909)", "T2 sequence (P22086 whole entry)": "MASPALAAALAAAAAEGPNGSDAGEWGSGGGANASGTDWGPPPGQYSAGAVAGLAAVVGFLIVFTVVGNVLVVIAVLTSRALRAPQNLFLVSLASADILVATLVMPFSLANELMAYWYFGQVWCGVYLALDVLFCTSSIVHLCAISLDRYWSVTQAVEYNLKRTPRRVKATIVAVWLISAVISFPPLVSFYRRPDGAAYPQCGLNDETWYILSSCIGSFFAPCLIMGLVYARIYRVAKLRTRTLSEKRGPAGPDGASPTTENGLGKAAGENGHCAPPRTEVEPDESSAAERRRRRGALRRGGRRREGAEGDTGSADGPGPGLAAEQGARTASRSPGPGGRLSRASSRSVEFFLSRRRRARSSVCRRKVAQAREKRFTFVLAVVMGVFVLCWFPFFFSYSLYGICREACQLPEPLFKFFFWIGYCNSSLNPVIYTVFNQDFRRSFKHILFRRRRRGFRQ", "T2 sequence (P19328 whole entry)": "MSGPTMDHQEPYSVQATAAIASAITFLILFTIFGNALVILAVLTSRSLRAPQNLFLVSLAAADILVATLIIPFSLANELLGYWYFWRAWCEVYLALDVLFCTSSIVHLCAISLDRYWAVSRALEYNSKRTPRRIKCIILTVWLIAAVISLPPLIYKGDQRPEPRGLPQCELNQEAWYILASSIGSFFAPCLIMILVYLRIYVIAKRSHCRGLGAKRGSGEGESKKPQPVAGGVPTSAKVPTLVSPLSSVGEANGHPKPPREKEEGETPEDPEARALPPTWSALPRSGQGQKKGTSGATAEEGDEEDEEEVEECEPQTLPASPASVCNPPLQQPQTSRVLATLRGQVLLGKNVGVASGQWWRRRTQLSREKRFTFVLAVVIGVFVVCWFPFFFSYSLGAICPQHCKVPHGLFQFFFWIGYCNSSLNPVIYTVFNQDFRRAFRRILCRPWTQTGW", "T2 sequence (P22909 whole entry)": "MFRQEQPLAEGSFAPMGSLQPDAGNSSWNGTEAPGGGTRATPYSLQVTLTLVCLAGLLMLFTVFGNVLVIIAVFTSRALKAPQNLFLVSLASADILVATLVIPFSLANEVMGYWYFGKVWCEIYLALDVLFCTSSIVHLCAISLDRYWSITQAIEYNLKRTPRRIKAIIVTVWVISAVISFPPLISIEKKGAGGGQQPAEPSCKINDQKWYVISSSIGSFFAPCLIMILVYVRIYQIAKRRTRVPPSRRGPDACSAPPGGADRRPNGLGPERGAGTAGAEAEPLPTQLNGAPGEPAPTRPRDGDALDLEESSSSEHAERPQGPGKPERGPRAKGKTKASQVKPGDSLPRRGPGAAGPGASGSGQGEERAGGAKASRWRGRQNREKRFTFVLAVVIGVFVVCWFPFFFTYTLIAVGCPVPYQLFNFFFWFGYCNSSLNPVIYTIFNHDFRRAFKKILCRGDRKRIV", "test": "Inhibitory activity against alpha-2 adrenergic receptor by 3H ligand binding experiments.", "assay_type": "protein assay"}, "Canis familiaris [6]": {"system": "Canis familiaris", "test": "Compound was tested for anti-apomorphine effect in 3 dogs and the vomiting frequency expressed at a dose of 0.2 mg/kg perorally.", "assay_type": "functional, Canis lupus familiaris", "settings": "route oral", "outline": "as §1"}, "Canis familiaris [7]": {"system": "Canis familiaris", "test": "Compound was tested for anti-apomorphine effect in 3 dogs and the vomiting frequency expressed at a dose of 2.0 mg/kg perorally.", "assay_type": "functional, Canis lupus familiaris", "settings": "route oral", "outline": "as §1"}, "Canis familiaris [8]": {"system": "Canis familiaris", "test": "Compound was tested for anti-apomorphine effect in 3 dogs and the vomiting frequency expressed at a dose of 1.0 mg/kg perorally.", "assay_type": "functional, Canis lupus familiaris", "settings": "route oral", "outline": "as §1"}, "Canis familiaris [9]": {"system": "Canis familiaris", "test": "Compound was tested for anti-apomorphine effect in 3 dogs and the vomiting frequency expressed at a dose of 0.5 mg/kg perorally.", "assay_type": "functional, Canis lupus familiaris", "settings": "route oral", "outline": "as §1"}, "Canis familiaris [10]": {"species": "Canis familiaris", "test": "Effective dose required to inhibit 50% of apomorphine effect(95% confidence limits)", "assay_type": "functional", "settings": "Canis lupus familiaris", "outline": "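Dogs were given the test drug orally, with saline controls, and then challenged with apomorphine. Vomiting frequency was counted in groups of 2–8 dogs per dose. ED50 and its 95% confidence limits were obtained by probit analysis. Significance against controls used Student's t test.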"}, "Canis familiaris [11]": {"system": "Canis familiaris", "test": "Compound was tested for anti-apomorphine effect in 8 dogs and the vomiting frequency expressed at a dose of 1.0 mg/kg perorally.", "assay_type": "functional, Canis lupus familiaris", "settings": "route oral", "outline": "as §1"}, "Canis familiaris [12]": {"system": "Canis familiaris", "test": "Compound was tested for anti-apomorphine effect in 8 dogs and the vomiting frequency expressed at a dose of 10.0 mg/kg perorally.", "assay_type": "functional, Canis lupus familiaris", "settings": "route oral", "outline": "as §1"}, "D(2) dopamine receptor": {"biological_target": "D(2) dopamine receptor (Rattus norvegicus, UniProt P61169)", "sequence (P61169 whole entry)": "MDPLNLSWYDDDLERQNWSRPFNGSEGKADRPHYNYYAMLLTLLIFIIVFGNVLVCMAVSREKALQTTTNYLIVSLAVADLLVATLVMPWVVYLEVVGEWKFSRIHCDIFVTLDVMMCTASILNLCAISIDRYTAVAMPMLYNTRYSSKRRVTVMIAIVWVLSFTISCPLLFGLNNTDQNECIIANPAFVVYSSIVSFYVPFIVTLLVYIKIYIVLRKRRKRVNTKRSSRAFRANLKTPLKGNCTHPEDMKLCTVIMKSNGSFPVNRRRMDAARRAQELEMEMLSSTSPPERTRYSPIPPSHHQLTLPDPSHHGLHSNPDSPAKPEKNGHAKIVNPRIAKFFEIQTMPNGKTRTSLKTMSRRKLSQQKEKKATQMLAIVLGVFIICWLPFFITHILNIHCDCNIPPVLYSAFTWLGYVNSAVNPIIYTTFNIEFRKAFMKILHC", "test": "Inhibitory activity against dopamine receptor D2 by 3H ligand binding experiments.", "outline": "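Competition binding used rat striatal synaptic membranes (10 mg wet tissue per assay) with [3H]spiperone. Test compounds spanned 0.01–1000 μM. Assays were started by adding tissue and stopped by rapid glass-fibre filtration with ice-cold buffer washes. Filters were solubilised and radioactivity counted.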"}, "[13]": {"biological_target": "Serotonin 2 (5-HT2) receptor (Rattus norvegicus, UniProt P30994+P08909+P14842)", "test": "Inhibitory activity against 5-hydroxytryptamine 2 receptor by 3H ligand binding experiments.", "assay_type": "protein assay"}},
  "data": [
    {"smiles": "COc1cc(N)c(Cl)cc1C(=O)NC1CCN(CCCOc2ccc(F)cc2)CC1OC", "note": "(configuration not stated) [CISAPRIDE]", "values": [
      {"measurement": "ED50", "setting": "Canis familiaris [1]", "result": "> 1", "unit": "mg/kg"},
      {"measurement": "IC50", "setting": "[2]", "result": 0.11, "unit": "µM"},
      {"measurement": "GE", "setting": "Rattus norvegicus", "result": 47, "unit": "%"},
      {"measurement": "Vomiting frequency", "setting": "Canis familiaris [3]", "result": 6},
      {"measurement": "IC50", "setting": "[4]", "result": 4.47, "unit": "µM"}
    ]},
    {"smiles": "CCN(CC)CCNC(=O)c1cc(Cl)c(N)cc1OC", "note": "[METOCLOPRAMIDE]", "values": [
      {"measurement": "IC50", "setting": "[5]", "result": 7.7, "unit": "µM"},
      {"measurement": "IC50", "setting": "[2]", "result": 32.8, "unit": "µM"},
      {"measurement": "Vomiting frequency", "setting": "Canis familiaris [6]", "result": 7.7},
      {"measurement": "GE", "setting": "Rattus norvegicus", "result": 21, "unit": "%"},
      {"measurement": "Vomiting frequency", "setting": "Canis familiaris [7]", "result": 0.3},
      {"measurement": "IC50", "setting": "[4]", "result": 7.8, "unit": "µM"},
      {"measurement": "Vomiting frequency", "setting": "Canis familiaris [8]", "result": 1.3},
      {"measurement": "Vomiting frequency", "setting": "Canis familiaris [9]", "result": 4},
      {"measurement": "ED50", "setting": "Canis familiaris [10]", "result": 0.45, "unit": "mg/kg"}
    ]},
    {"smiles": "CCOc1cc(N)c(Cl)cc1C(=O)NCC1CN(Cc2ccc(F)cc2)CCO1.O=C(O)CC(O)(CC(=O)O)C(=O)O", "note": "(configuration not stated) [MOSAPRIDE CITRATE]", "values": [
      {"measurement": "Vomiting frequency", "setting": "Canis familiaris [11]", "result": 6.4},
      {"measurement": "ED50", "setting": "Canis familiaris [1]", "result": "> 10", "unit": "mg/kg"},
      {"measurement": "Vomiting frequency", "setting": "Canis familiaris [12]", "result": 6.3},
      {"measurement": "IC50", "setting": "D(2) dopamine receptor", "result": "> 100", "unit": "µM"},
      {"measurement": "IC50", "setting": "[5]", "result": "> 10", "unit": "µM"},
      {"measurement": "IC50", "setting": "[2]", "result": "> 100", "unit": "µM"},
      {"measurement": "IC50", "setting": "[13]", "result": "> 100", "unit": "µM"},
      {"measurement": "IC50", "setting": "[4]", "result": "> 100", "unit": "µM"}
    ]}
  ]
}
